{
  "source": "ChEMBL document CHEMBL3576866",
  "about": "“Discovery of a Cyclic Boronic Acid β-Lactamase Inhibitor (RPX7009) with Utility vs Class A Serine Carbapenemases” (J Med Chem, 2015)",
  "key": {"[1]": {"assay": "Inhibition of Escherichia coli recombinant P99 assessed as substrate nitrocefin degradation preincubated for 10 mins followed by substrate addition measured every 10 secs for 10 mins by spectrophotometric analysis", "how_it_was_run": "(§1)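 β-Lactamases purified from overexpressing recombinant E. coli. Enzyme preincubated with inhibitor at varying concentrations for 10 min at room temperature in 50 mM Na phosphate pH 7.0, 0.1 mg/mL BSA. Then 50 μM nitrocefin (final) added and cleavage read at 490 nm every 10 s for 10 min. Ki derived by the Waley method.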"}, "[2]": {"assay": "Inhibition of Escherichia coli recombinant CMY-2 assessed as substrate nitrocefin degradation preincubated for 10 mins followed by substrate addition measured every 10 secs for 10 mins by spectrophotometric analysis", "how_it_was_run": "as §1"}, "[3]": {"assay": "Inhibition of Escherichia coli recombinant KPC-2 assessed as substrate nitrocefin degradation preincubated for 10 mins followed by substrate addition measured every 10 secs for 10 mins by spectrophotometric analysis", "how_it_was_run": "as §1"}, "[4]": {"assay": "Inhibition of Escherichia coli recombinant CTX-M-15 assessed as substrate nitrocefin degradation preincubated for 10 mins followed by substrate addition measured every 10 secs for 10 mins by spectrophotometric analysis", "how_it_was_run": "as §1"}, "[5]": {"assay": "Inhibition of Escherichia coli recombinant SHV-12 assessed as substrate nitrocefin degradation preincubated for 10 mins followed by substrate addition measured every 10 secs for 10 mins by spectrophotometric analysis", "how_it_was_run": "as §1"}, "[6]": {"assay": "Inhibition of Escherichia coli recombinant TEM-10 assessed as substrate nitrocefin degradation preincubated for 10 mins followed by substrate addition measured every 10 secs for 10 mins by spectrophotometric analysis", "how_it_was_run": "as §1"}, "Klebsiella oxytoca [7]": {"tested_on": "Klebsiella oxytoca", "assay": "Antibacterial activity against Klebsiella oxytoca KX1019 expressing KPC2/OXA2 by broth microdilution method", "type": "functional"}, "Klebsiella pneumoniae [8]": {"tested_on": "Klebsiella pneumoniae", "assay": "Antibacterial activity against Klebsiella pneumoniae KP1082 expressing KPC2/SHV-1 by broth microdilution method", "type": "functional"}, "Klebsiella pneumoniae [9]": {"tested_on": "Klebsiella pneumoniae", "assay": "Antibacterial activity against Klebsiella pneumoniae KP1088 expressing KPC3/SHV-11/TEM-1 by broth microdilution method", "type": "functional"}, "Klebsiella pneumoniae [10]": {"tested_on": "Klebsiella pneumoniae", "assay": "Antibacterial activity against Klebsiella pneumoniae KP1083 expressing KPC3/SHV-1/TEM-1 by broth microdilution method", "type": "functional"}, "Klebsiella pneumoniae [11]": {"tested_on": "Klebsiella pneumoniae", "assay": "Antibacterial activity against Klebsiella pneumoniae KP1008 expressing KPC2 by broth microdilution method", "type": "functional"}, "Klebsiella pneumoniae [12]": {"tested_on": "Klebsiella pneumoniae", "assay": "Antibacterial activity against Klebsiella pneumoniae KP1004 expressing KPC2/TEM1/SHV11 by broth microdilution method", "type": "functional"}, "Klebsiella oxytoca [13]": {"tested_on": "Klebsiella oxytoca", "assay": "Antibacterial activity against Klebsiella oxytoca KX1017 expressing KPC2/OXA2/SHV30 by broth microdilution method", "type": "functional"}, "Klebsiella pneumoniae [14]": {"tested_on": "Klebsiella pneumoniae", "assay": "Antibacterial activity against Klebsiella pneumoniae KP1087 expressing KPC2/CTX-M-15/SHV-11/TEM-1 by broth microdilution method", "type": "functional"}, "Enterobacter cloacae": {"tested_on": "Enterobacter cloacae", "assay": "Antibacterial activity against Enterobacter cloacae ECL1058 expressing KPC3/SHV-11/TEM-1 by broth microdilution method", "type": "functional"}, "Escherichia coli": {"tested_on": "Escherichia coli", "assay": "microbe, parasite or virus in culture", "details": "EC1007"}, "Klebsiella pneumoniae [15]": {"tested_on": "Klebsiella pneumoniae", "assay": "Antibacterial activity against Klebsiella pneumoniae KP1084 expressing KPC3/SHV-11/TEM-1 by broth microdilution method", "type": "functional"}, "[16]": {"target": "Beta-lactamase (Klebsiella pneumoniae) (UniProt Q93LQ9)", "sequence (Q93LQ9 as listed by the source)": "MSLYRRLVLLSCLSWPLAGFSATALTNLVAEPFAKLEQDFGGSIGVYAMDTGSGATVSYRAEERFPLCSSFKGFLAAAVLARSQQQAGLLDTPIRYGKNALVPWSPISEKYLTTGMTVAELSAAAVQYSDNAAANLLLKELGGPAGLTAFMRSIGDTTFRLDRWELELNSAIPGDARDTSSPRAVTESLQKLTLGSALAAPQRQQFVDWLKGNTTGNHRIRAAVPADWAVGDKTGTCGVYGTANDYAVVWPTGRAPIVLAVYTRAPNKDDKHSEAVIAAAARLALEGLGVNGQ", "assay": "Inhibition of Klebsiella pneumoniae KP1004 KPC 2 carbapenemase assessed as minimum concentration required to reduce biapenem MIC from […] ug/ml to 1 ug/mL by broth microdilution method"}, "Klebsiella pneumoniae [17]": {"tested_on": "Klebsiella pneumoniae", "assay": "Antibacterial activity against Klebsiella pneumoniae KP1004 by broth microdilution method", "type": "functional, organism-based"}, "[18]": {"assay": "Inhibition of Escherichia coli MV1183 TEM-1 using nitrocefin as substrate preincubated for 10 mins followed by substrate addition measured for 500 secs"}, "Klebsiella pneumoniae [19]": {"tested_on": "Klebsiella pneumoniae", "assay": "Antibacterial activity against Klebsiella pneumoniae KP1074 in Swiss webster neutropenic mouse lung infection model assessed as change in log10 CFU in lung at 100 mg/kg, ip administered every 2 hrs starting at 2 hrs postinfection measured after 24 hrs relative to control", "type": "functional", "how_it_was_run": "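Neutropenic (cyclophosphamide) Swiss Webster mice infected intratracheally under isoflurane anesthesia with K. pneumoniae KP1074. […] Lungs removed 24 h after start of treatment, homogenized and plated for bacterial counts (CFU).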"}},
  "note": "The source made the active and inactive calls. No cut-off for these calls is given here.",
  "data": [
    {"compound": "O=C(O)[C@H]1/C(=C/CO)O[C@@H]2CC(=O)N21", "note": "[CLAVULANIC ACID]", "values": [
      {"measurement": "Ki", "setting": "[1]", "result": 1110, "unit": "µM"},
      {"measurement": "Ki", "setting": "[2]", "result": 845, "unit": "µM"},
      {"measurement": "Ki", "setting": "[3]", "result": 41.2, "unit": "µM"},
      {"measurement": "Ki", "setting": "[4]", "result": 0.027, "unit": "µM"},
      {"measurement": "Ki", "setting": "[5]", "result": "≤ 0.039", "unit": "µM"},
      {"measurement": "Ki", "setting": "[6]", "result": 0.02, "unit": "µM"}
    ]},
    {"compound": "C[C@]1(Cn2ccnn2)[C@H](C(=O)O)N2C(=O)C[C@H]2S1(=O)=O", "note": "[TAZOBACTAM]", "values": [
      {"measurement": "Ki", "setting": "[1]", "result": 1.1, "unit": "µM"},
      {"measurement": "Ki", "setting": "[2]", "result": 0.71, "unit": "µM"},
      {"measurement": "Ki", "setting": "[3]", "result": 1.6, "unit": "µM"},
      {"measurement": "Ki", "setting": "[4]", "result": 0.001, "unit": "µM"},
      {"measurement": "Ki", "setting": "[5]", "result": 0.0004, "unit": "µM"},
      {"measurement": "Ki", "setting": "[6]", "result": 0.005, "unit": "µM"}
    ]},
    {"compound": "C[C@@H](O)[C@H]1C(=O)N2C(C(=O)O)=C(S[C@@H]3CN[C@H](C(=O)Nc4cccc(C(=O)O)c4)C3)[C@H](C)[C@H]12", "values": [
      {"measurement": "MIC", "setting": "Klebsiella oxytoca [7]", "result": 16, "unit": "µg/mL"},
      {"measurement": "MIC", "setting": "Klebsiella pneumoniae [8]", "result": 4, "unit": "µg/mL"},
      {"measurement": "MIC", "setting": "Klebsiella pneumoniae [9]", "result": 16, "unit": "µg/mL"},
      {"measurement": "MIC", "setting": "Klebsiella pneumoniae [10]", "result": 32, "unit": "µg/mL"},
      {"measurement": "MIC", "setting": "Klebsiella pneumoniae [11]", "result": 8, "unit": "µg/mL"},
      {"measurement": "MIC", "setting": "Klebsiella pneumoniae [12]", "result": 32, "unit": "µg/mL"},
      {"measurement": "MIC", "setting": "Klebsiella oxytoca [13]", "result": 16, "unit": "µg/mL"},
      {"measurement": "MIC", "setting": "Klebsiella pneumoniae [14]", "result": "> 64", "unit": "µg/mL"},
      {"measurement": "MIC", "setting": "Enterobacter cloacae", "result": 32, "unit": "µg/mL"},
      {"measurement": "MIC", "setting": "Escherichia coli", "result": 8, "unit": "µg/mL"},
      {"measurement": "MIC", "setting": "Klebsiella pneumoniae [15]", "result": "> 64", "unit": "µg/mL"}
    ]},
    {"compound": "O=C(O)C[C@@H]1CC[C@H](NC(=O)Cc2cccc(O)c2)B(O)O1", "values": [
      {"measurement": "MEC", "setting": "[16]", "result": 1.25, "unit": "µg/mL"},
      {"measurement": "Activity", "setting": "Klebsiella pneumoniae [17]", "result": "inactive"}
    ]},
    {"compound": "O=C(O)C[C@@H]1CC[C@H](NC(=O)c2ccccc2)B(O)O1", "values": [
      {"measurement": "MEC", "setting": "[16]", "result": 0.3, "unit": "µg/mL"},
      {"measurement": "Activity", "setting": "Klebsiella pneumoniae [17]", "result": "inactive"}
    ]},
    {"compound": "Nc1cc(CC(=O)N[C@H]2CC[C@@H](CC(=O)O)OB2O)ccn1", "values": [
      {"measurement": "MEC", "setting": "[16]", "result": 0.04, "unit": "µg/mL"},
      {"measurement": "Activity", "setting": "Klebsiella pneumoniae [17]", "result": "inactive"}
    ]},
    {"compound": "O=C(O)C[C@@H]1CC[C@H](NC(=O)C(O)c2ccccc2)B(O)O1", "note": "(stereo partly drawn)", "values": [
      {"measurement": "MEC", "setting": "[16]", "result": 0.61, "unit": "µg/mL"},
      {"measurement": "Activity", "setting": "Klebsiella pneumoniae [17]", "result": "inactive"}
    ]},
    {"compound": "O=C(O)C[C@@H]1CC[C@H](NC(=O)C[C@H]2CCCCN2)B(O)O1", "values": [
      {"measurement": "MEC", "setting": "[16]", "result": 0.15, "unit": "µg/mL"},
      {"measurement": "Activity", "setting": "Klebsiella pneumoniae [17]", "result": "inactive"}
    ]},
    {"compound": "O=C(O)C[C@@H]1CC[C@H](NC(=O)CCc2ccccc2)B(O)O1", "values": [
      {"measurement": "MEC", "setting": "[16]", "result": 0.3, "unit": "µg/mL"},
      {"measurement": "Activity", "setting": "Klebsiella pneumoniae [17]", "result": "inactive"}
    ]},
    {"compound": "CC(=O)N[C@H]1CC[C@@H](CC(=O)O)OB1O", "values": [
      {"measurement": "MEC", "setting": "[16]", "result": 0.3, "unit": "µg/mL"},
      {"measurement": "Activity", "setting": "Klebsiella pneumoniae [17]", "result": "inactive"}
    ]},
    {"compound": "O=C(Cc1ccccc1)NC(Cc1cccc(C(=O)O)c1)B(O)O", "note": "(stereo not drawn)", "values": [
      {"measurement": "Ki", "setting": "[18]", "result": 0.006, "unit": "µM"}
    ]},
    {"compound": "C[C@@H](O)[C@H]1C(=O)N2C(C(=O)O)=C(S[C@@H]3CN[C@H](C(=O)N(C)C)C3)[C@H](C)[C@H]12", "note": "[MEROPENEM]", "values": [
      {"measurement": "MIC", "setting": "Klebsiella oxytoca [7]", "result": 4, "unit": "µg/mL"},
      {"measurement": "MIC", "setting": "Klebsiella pneumoniae [8]", "result": 4, "unit": "µg/mL"},
      {"measurement": "MIC", "setting": "Klebsiella pneumoniae [9]", "result": 8, "unit": "µg/mL"},
      {"measurement": "MIC", "setting": "Klebsiella pneumoniae [11]", "result": 4, "unit": "µg/mL"},
      {"measurement": "MIC", "setting": "Klebsiella pneumoniae [12]", "result": 8, "unit": "µg/mL"},
      {"measurement": "MIC", "setting": "Klebsiella oxytoca [13]", "result": 4, "unit": "µg/mL"},
      {"measurement": "MIC", "setting": "Klebsiella pneumoniae [14]", "result": 64, "unit": "µg/mL"},
      {"measurement": "MIC", "setting": "Enterobacter cloacae", "result": 8, "unit": "µg/mL"},
      {"measurement": "MIC", "setting": "Escherichia coli", "result": 4, "unit": "µg/mL"},
      {"measurement": "deltalog10CFU", "setting": "Klebsiella pneumoniae [19]", "result": 1.41},
      {"measurement": "MIC", "setting": "Klebsiella pneumoniae [15]", "result": "> 64", "unit": "µg/mL"}
    ]},
    {"compound": "O=C(O)C[C@@H]1CC[C@H](NC(=O)Cc2ccncc2)B(O)O1", "values": [
      {"measurement": "MEC", "setting": "[16]", "result": 0.15, "unit": "µg/mL"},
      {"measurement": "Activity", "setting": "Klebsiella pneumoniae [17]", "result": "inactive"}
    ]},
    {"compound": "N[C@H](C(=O)N[C@H]1CC[C@@H](CC(=O)O)OB1O)c1ccccc1", "values": [
      {"measurement": "MEC", "setting": "[16]", "result": 0.3, "unit": "µg/mL"},
      {"measurement": "Activity", "setting": "Klebsiella pneumoniae [17]", "result": "inactive"}
    ]}
  ]
}
